Test results as given in ChEMBL document CHEMBL2407075, “Sulphonamido-quinoxalines: search for anticancer agent” (Eur J Med Chem, 2013).

Columns and labels:
Format in all cases: functional
OVCAR-4 = assay: Growth inhibition of human OVCAR4 cells at 10 uM after 48 hrs by sulforhodamine B assay; conditions: OVCAR-4, 48 h, read-out: GI
Outline: (§1)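 Single-dose screen at 10 µM across the NCI 60 panel. Cells in RPMI 1640 with 5% FBS and 2 mM L-glutamine, plated at 5000–40,000/well and preincubated 24 h at 37 °C, 5% CO2. Drug in DMSO, 48 h exposure. Fixed with TCA, stained with SRB, A515 read. Percent growth is taken relative to untreated control, and inhibition is 100 minus growth.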

MDA-MB-231 = assay: Growth inhibition of human MDA-MB-231 cells at 10 uM after 48 hrs by sulforhodamine B assay; conditions: MDA-MB-231, 48 h, read-out: GI; outline: as §1
NCI-H460 = assay: Growth inhibition of human NCI-H460 cells at 10 uM after 48 hrs by sulforhodamine B assay; conditions: NCI-H460, 48 h, read-out: GI; outline: as §1
SK-MEL-2 = assay: Growth inhibition of human SK-MEL-2 cells at 10 uM after 48 hrs by sulforhodamine B assay; conditions: SK-MEL-2, 48 h, read-out: GI; outline: as §1
SF-295 = assay: Growth inhibition of human SF295 cells at 10 uM after 48 hrs by sulforhodamine B assay; conditions: SF-295, 48 h, read-out: GI; outline: as §1
UACC-62 = assay: Growth inhibition of human UACC62 cells at 10 uM after 48 hrs by sulforhodamine B assay; conditions: UACC-62, 48 h, read-out: GI; outline: as §1
NCI-H522 = assay: Growth inhibition of human NCI-H522 cells at 10 uM after 48 hrs by sulforhodamine B assay; conditions: NCI-H522, 48 h, read-out: GI; outline: as §1
OVCAR-5 = assay: Growth inhibition of human OVCAR5 cells at 10 uM after 48 hrs by sulforhodamine B assay; conditions: OVCAR-5, 48 h, read-out: GI; outline: as §1
SN12C = assay: Growth inhibition of human SN12C cells at 10 uM after 48 hrs by sulforhodamine B assay; conditions: read-out: GI; outline: as §1
HT-29 = assay: Growth inhibition of human HT-29 cells at 10 uM after 48 hrs by sulforhodamine B assay; conditions: HT-29, 48 h, read-out: GI
Outline: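 NCI-60 one-dose primary screen at a single 10 µM concentration. Cells in RPMI 1640 with 5% FBS, preincubated 24 h at 37 °C, 5% CO2. Drug exposure 48 h, then TCA fixation, SRB staining and absorbance at 515 nm. Percent growth calculated against time-zero and untreated control wells, then converted to percent growth inhibition.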

SF-539 = assay: Growth inhibition of human SF539 cells at 10 uM after 48 hrs by sulforhodamine B assay; conditions: SF-539, 48 h, read-out: GI; outline: as §1
UACC-257 = assay: Growth inhibition of human UACC257 cells at 10 uM after 48 hrs by sulforhodamine B assay; conditions: UACC-257, 48 h, read-out: GI; outline: as §1
MDA-MB-468 = assay: Growth inhibition of human MDA-MB-468 cells at 10 uM after 48 hrs by sulforhodamine B assay; conditions: MDA-MB-468, 48 h, read-out: GI; outline: as §1
TK-10 = assay: Growth inhibition of human TK10 cells at 10 uM after 48 hrs by sulforhodamine B assay; conditions: TK-10, 48 h, read-out: GI; outline: as §1
A498 = assay: Growth inhibition of human A498 cells at 10 uM after 48 hrs by sulforhodamine B assay; conditions: A498, 48 h, read-out: GI
Outline: (§2)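 Single-dose NCI-60 prescreen at 10 µM for 48 h at 37 °C and 5% CO2, using cells grown in RPMI 1640 with 5% FBS and 2 mM glutamine. Protein was measured by SRB after TCA fixation: 10% final for adherent lines, 16% for suspension lines. Absorbance was read at 515 nm. Percent growth inhibition was obtained by subtracting percent growth from 100.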

RXF 393 = assay: Growth inhibition of human RXF393 cells at 10 uM after 48 hrs by sulforhodamine B assay; conditions: RXF 393, 48 h, read-out: GI; outline: as §1
UO-31 = assay: Growth inhibition of human UO31 cells at 10 uM after 48 hrs by sulforhodamine B assay; conditions: UO-31, 48 h, read-out: GI; outline: as §1
SNB-19 = assay: Growth inhibition of human SNB19 cells at 10 uM after 48 hrs by sulforhodamine B assay; conditions: SNB-19, 48 h, read-out: GI; outline: as §1
PC-3 = assay: Growth inhibition of human PC3 cells at 10 uM after 48 hrs by sulforhodamine B assay; conditions: PC-3, 48 h, read-out: GI; outline: as §1
SK-OV-3 = assay: Growth inhibition of human SKOV3 cells at 10 uM after 48 hrs by sulforhodamine B assay; conditions: SK-OV-3, 48 h, read-out: GI; outline: as §1
COLO 205 = assay: Growth inhibition of human COLO205 cells at 10 uM after 48 hrs by sulforhodamine B assay; conditions: COLO 205, 48 h, read-out: GI; outline: as §2
U-251 [1] = assay: Growth inhibition of human U251 cells at 10 uM after 48 hrs by sulforhodamine B assay; conditions: U-251, 48 h, read-out: GI; outline: as §1
CCRF-CEM = assay: Growth inhibition of human CCRF-CEM cells at 10 uM after 48 hrs by sulforhodamine B assay; conditions: read-out: GI; outline: as §2
RPMI-8226 = assay: Growth inhibition of human RPMI8226 cells at 10 uM after 48 hrs by sulforhodamine B assay; conditions: RPMI-8226, 48 h, read-out: GI; outline: as §1
Malme-3M = assay: Growth inhibition of human MALME-3M cells at 10 uM after 48 hrs by sulforhodamine B assay; conditions: read-out: GI; outline: as §1
U-251 [2] = assay: Growth inhibition of human U251 cells assessed as cell growth at 10^-6 M after 48 hrs by sulforhodamine B assay; conditions: U-251, 48 h, read-out: Activity
SNB-75 = assay: Growth inhibition of human SNB75 cells after 48 hrs by sulforhodamine B assay; conditions: SNB-75, 48 h
Outline: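 Five-dose NCI 60 screen at 0.01, 0.1, 1, 10 and 100 µM, 48 h exposure after 24 h preincubation, in RPMI 1640 with 5% FBS and 2 mM glutamine. Fixed with TCA (10% final for adherent cells, 16% for suspension cells), stained with SRB, A515 read. Percent growth uses time-zero (Tz), control and treated plates. GI50, TGI and LC50 are read from the dose-response curves.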

OVCAR-8 = assay: Growth inhibition of human OVCAR8 cells assessed as cell growth at 10^-4 M after 48 hrs by sulforhodamine B assay; conditions: OVCAR-8, 48 h, read-out: Activity
U-251 [3] = assay: Growth inhibition of human U251 cells assessed as cell growth at 10^-5 M after 48 hrs by sulforhodamine B assay; conditions: U-251, 48 h, read-out: Activity
NCI-H226 = assay: Growth inhibition of human NCI-H226 cells assessed as cell growth at 10^-6 M after 48 hrs by sulforhodamine B assay; conditions: NCI-H226, 48 h, read-out: Activity

Structure (SMILES) | inhibition of growth at 10 µM (OVCAR-4) | inhibition of growth at 10 µM (MDA-MB-231) | inhibition of growth at 10 µM (NCI-H460) | inhibition of growth at 10 µM (SK-MEL-2) | inhibition of growth at 10 µM (SF-295) | inhibition of growth at 10 µM (UACC-62) | inhibition of growth at 10 µM (NCI-H522) | inhibition of growth at 10 µM (OVCAR-5) | inhibition of growth at 10 µM (SN12C) | inhibition of growth at 10 µM (HT-29) | inhibition of growth at 10 µM (SF-539) | inhibition of growth at 10 µM (UACC-257) | inhibition of growth at 10 µM (MDA-MB-468) | inhibition of growth at 10 µM (TK-10) | inhibition of growth at 10 µM (A498) | inhibition of growth at 10 µM (RXF 393) | inhibition of growth at 10 µM (UO-31) | inhibition of growth at 10 µM (SNB-19) | inhibition of growth at 10 µM (PC-3) | inhibition of growth at 10 µM (SK-OV-3) | other results
O=C(NS(=O)(=O)c1ccc2nc(-c3ccccc3)c(-c3ccccc3)nc2c1)c1ccccc1 | 16.5% | 28.5% | 32% | 15.8% | 21% | 19.6% | 23.5% | 8.43% | 17.4% | 48.4% | 3.89% | 15.2% | 40.2% | 2.54% | 42.2% | 39.1% | 15.2% | 22% | 41.9% | 12.8% | inhibition of growth at 10 µM (COLO 205): 19.5%; inhibition of growth at 10 µM (U-251 [1]): 21.6%; inhibition of growth at 10 µM (CCRF-CEM): 41.3%; inhibition of growth at 10 µM (RPMI-8226): 58.5%; inhibition of growth at 10 µM (Malme-3M): 7.67%
O=S(=O)(Nc1cccc2ccccc12)c1ccc2nc(-c3ccccc3)c(-c3ccccc3)nc2c1 | 31.2% | 38.7% | 23.6% | 14.9% | 3.88% | 28.9% | 47.8% | 2.98% | 8.87% | 82.5% | 5.57% | 21.7% | 54.9% | 6.34% | 31.9% | 48.6% | 17.9% | 9.78% | 41.8% | 5.86% | inhibition of growth at 10 µM (COLO 205): 27.9%; inhibition of growth at 10 µM (U-251 [1]): 7.23%; inhibition of growth at 10 µM (CCRF-CEM): 58.3%; inhibition of growth at 10 µM (RPMI-8226): 44.3%; inhibition of growth at 10 µM (Malme-3M): 9.98%
COc1ccccc1NS(=O)(=O)c1ccc2nc(-c3ccccc3)c(-c3ccccc3)nc2c1 | 30% | 48.3% | 45.5% | 25% | 15.9% | 23.4% | 28.8% | 12.7% | 32.6% | 63.9% | 24.7% | 18.9% | 56.8% | 1.26% | 42.8% | 70.7% | 22.8% | 41.9% | 52.8% | 18.6% | inhibition of growth at 10 µM (COLO 205): 28.9%; inhibition of growth at 10 µM (CCRF-CEM): 49.8%; inhibition of growth at 10 µM (RPMI-8226): 65.7%; inhibition of growth at 10 µM (Malme-3M): 1.87%
O=S(=O)(Nc1ccccn1)c1ccc2nc(-c3ccccc3)c(-c3ccccc3)nc2c1 | 40.1% | 80.1% | 63.4% | 39.3% | 76.8% | 41.1% | 65.6% | 24.3% | 38.5% | 81.7% | 61.9% | 42.5% | -4.67% | 30.2% | 70.2% | -40.4% | 45.2% | 43.6% | 72.2% | 44.9% | growth at 1 µM (U-251 [2]): 84%; GI50 (SNB-75): 2.23 µM; TGI (SNB-75): > 100 µM; CC50 (SNB-75; read-out: LC50 (the source's name)): > 100 µM; growth at 100 µM (OVCAR-8): 46%; growth at 10 µM (U-251 [3]): 2%; inhibition of growth at 10 µM (COLO 205): 54.2%; inhibition of growth at 10 µM (U-251 [1]): 56.5%; inhibition of growth at 10 µM (CCRF-CEM): 70.7%; growth at 1 µM (NCI-H226): 96%; inhibition of growth at 10 µM (RPMI-8226): 89.9%; inhibition of growth at 10 µM (Malme-3M): 32.9%
NC(=S)NNS(=O)(=O)c1ccc2nc(-c3ccccc3)c(-c3ccccc3)nc2c1 | 16.5% | 17.6% | 15.6% | 7.94% | 8.92% | 24.3% | 13.7% | 4.85% | 6.98% | 30.8% | 21.7% | 8.83% | 30.8% | 2.74% | 26.8% | 29.2% | 13.7% | 14.8% | 34.6% | 5.98% | inhibition of growth at 10 µM (COLO 205): 4.83%; inhibition of growth at 10 µM (U-251 [1]): 26.8%; inhibition of growth at 10 µM (CCRF-CEM): 35.8%; inhibition of growth at 10 µM (RPMI-8226): 46.4%; inhibition of growth at 10 µM (Malme-3M): 2.94%
CC(=S)NS(=O)(=O)c1ccc2nc(-c3ccccc3)c(-c3ccccc3)nc2c1 | 13.4% | 14.8% | 8.63% | 8.53% | 5.83% | 20.7% | 3.73% | 2.84% | 2.83% | 21.5% | 3.29% | 2.23% | 23.7% | 6.93% | 22.7% | 14.5% | 10.6% | 2.12% | 33.9% | 4.85% | inhibition of growth at 10 µM (COLO 205): 4.64%; inhibition of growth at 10 µM (U-251 [1]): 10.3%; inhibition of growth at 10 µM (CCRF-CEM): 24.8%; inhibition of growth at 10 µM (RPMI-8226): 39.6%; inhibition of growth at 10 µM (Malme-3M): 2.85%
